From article PMC6315097 (The Korean Journal of Physiology & Pharmacology : Official …, 2018)

Assays:
[1] = Pharmacokinetic profiles in male C57BL/6 mice; format: in vivo; details: for AUC(0-t): AUC0-24hr
[2] = test system: male C57BL/6 mice; test: Total GLP-1 in plasma after glucose loading in normoglycemic mice; format: in vivo; details: 30 min after glucose loading
Procedure, shortened: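 Fasted (16 h) 8-week-old male C57BL/6 mice, 7 per group, dosed orally with test compound or vehicle 30 min before a 2 g/kg glucose load. Plasma collected from the subclavian vein 30 min after loading. Total GLP-1 measured by multispecies ELISA. One-way ANOVA with Dunnett's test versus vehicle.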

[3] = test system: male C57BL/6 mice; test: Oral glucose tolerance test in normoglycemic mice; format: in vivo
Procedure, shortened: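 Male C57BL/6 mice, 8 weeks old, fasted 16 h. Test compound given orally 30 min before a glucose load of 2 g/kg (10 ml/kg). Tail-nick blood glucose read by glucose strip before loading and at 0, 15, 30, 60 and 120 min after. Glucose AUC0–120min calculated by the trapezoidal rule. n=6; mean±S.E.M.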

[4] = test system: male C57BL/6 mice; test: Urinary glucose excretion over 24 h in normoglycemic mice; format: in vivo; details: single oral dose 3 mg/kg with 2 g/kg glucose, 24 h urine
Procedure, shortened: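 Male C57BL/6 mice, 8 weeks old, 3 per group, allocated by body weight and fasted overnight. […] Urine collected in metabolism cages over 24 h. Urine volume and glucose measured by clinical chemistry analyser and normalised to body weight.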

[5] = molecular target: T1, human SGLT2 (Homo sapiens, UniProt P31639); test: [14C]-AMG uptake inhibition in HEK293 cells stably expressing human SGLT2; format: cell-based; details: human SGLT2 vs human SGLT1, in vitro
T1 sequence (P31639 1-672): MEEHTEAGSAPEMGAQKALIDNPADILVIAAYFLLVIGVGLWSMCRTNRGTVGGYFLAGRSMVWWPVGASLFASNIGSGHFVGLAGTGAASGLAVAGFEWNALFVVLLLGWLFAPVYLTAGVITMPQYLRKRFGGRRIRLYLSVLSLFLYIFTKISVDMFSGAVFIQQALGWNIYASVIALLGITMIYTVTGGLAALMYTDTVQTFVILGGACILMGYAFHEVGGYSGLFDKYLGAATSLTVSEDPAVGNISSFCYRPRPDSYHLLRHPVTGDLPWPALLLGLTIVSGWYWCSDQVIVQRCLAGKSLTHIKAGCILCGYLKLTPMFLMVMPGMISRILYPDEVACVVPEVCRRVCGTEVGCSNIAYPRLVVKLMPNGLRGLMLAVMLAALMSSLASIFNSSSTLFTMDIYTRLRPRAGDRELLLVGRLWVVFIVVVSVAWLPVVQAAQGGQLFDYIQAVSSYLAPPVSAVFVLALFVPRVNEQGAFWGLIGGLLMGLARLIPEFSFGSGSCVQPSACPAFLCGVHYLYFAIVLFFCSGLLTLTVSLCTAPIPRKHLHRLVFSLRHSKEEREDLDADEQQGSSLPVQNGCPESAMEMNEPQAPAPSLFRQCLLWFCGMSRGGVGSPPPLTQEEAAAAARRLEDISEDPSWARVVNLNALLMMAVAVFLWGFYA

[6] = test system: db/db mice; test: 4-week repeated administration in db/db mice; format: in vivo; details: 4-week repeated oral dosing
Procedure, shortened: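 Male db/db mice, 8 weeks old, 7 per group, allocated by HbA1c and blood glucose after a 16 h fast. Test compound given orally once daily for 28 days. HbA1c measured from tail-vein blood on days 0 and 28. Blood glucose checked twice weekly. Body weight taken daily. OGTT on day 29, 24 h after the last dose: glucose 2 g/kg, samples at −60, 0, 15, 30, 60 and 120 min. Mean±S.E.M.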

[7] = test system: mice; details: cited from earlier work
[8] = male, C57BL/6, mouse, plasma, po
[9] = male, C57BL/6, mouse, plasma, po, 0.3 mg/kg, mice
[10] = male, C57BL/6, mouse, plasma, po, 1 mg/kg, mice
[11] = single oral 1 mg/kg 30 min before glucose 2 g/kg

| Tmax [1, 8] | half-life [1, 8] | AUC(0-t) [1, 9] | Cmax [1, 9] | AUC(0-t) [1, 10] | Cmax [1, 10] | AUC(0-t) ([1]; male, C57BL/6, mouse, plasma, po, 3 mg/kg, mice) | maximum plasma level ([1]; mice, single oral dose 0.1 mg/kg) | selectivity for SGLT2 over SGLT1 [5] | Structure (SMILES) | Total GLP-1 in plasma ([2]; single oral 0.3 mg/kg) | Total GLP-1 in plasma ([2]; single oral 1 mg/kg) | Total GLP-1 in plasma ([2]; single oral 3 mg/kg, 3 mg/kg) | area under the curve (AUC) of glucose tolerance, OGTT 120 min ([3]; single oral 0.3 mg/kg 30 min before glucose 2 g/kg) | area under the curve (AUC) of glucose tolerance, OGTT 120 min [3, 11] | area under the curve (AUC) of glucose tolerance, OGTT 120 min ([3]; single oral 3 mg/kg 30 min before glucose 2 g/kg) | Urinary glucose excretion [4] | change in body weight compared to vehicle-treated db/db mice [6] | reduction of glucose reabsorption ([7]; SGLT1 and SGLT2 double-knockout mice) | inhibition of glucose reabsorption ([7]; wild-type mice) | effect on blood glucose increases during OGTT [3, 11] |
| --- | --- | --- | --- | --- | --- | --- | --- | --- | --- | --- | --- | --- | --- | --- | --- | --- | --- | --- | --- | --- |
| 0.5 h | 3.1 h | 473 ng·h/mL | 142 ng/mL | 1300 ng·h/mL | 439 ng/mL | 5460 ng·h/mL | 142 ng/mL | 10 fold | CCc1ccc(Cc2cc([C@@H]3O[C@H](CO)[C@@H](O)[C@H](O)[C@H]3O)cc3c2CCC3)cc1 [HM41322, (2S,3R,4R,5S,6R)-2-[7-(4-ethylbenzyl)-2,3-dihydro-1H-inden-5-yl]-6-(hydroxymethyl)tetrahydro-2H-pyran-3,4,5-triol] | 15.0 ± 6.6 pM | 18.0 ± 5.0 pM | 34.2 ± 9.7 pM | 303.3 ± 60.17 mg·h/dL | 228.5 ± 16.96 mg·h/dL | 170.7 ± 13.14 mg·h/dL | 19.32±1.16 mg/g body weight | did not induce a significant change in body weight |  |  |  |
|  |  |  |  |  |  |  |  |  | OC[C@H]1O[C@@H](c2ccc(Cl)c(Cc3ccc(O[C@H]4CCOC4)cc3)c2)[C@H](O)[C@@H](O)[C@@H]1O [Empagliflozin] |  |  |  |  |  |  |  |  | 100% | 56% |  |
|  |  |  |  |  |  |  |  |  | CCOc1ccc(Cc2cc([C@@H]3O[C@H](CO)[C@@H](O)[C@H](O)[C@H]3O)ccc2Cl)cc1 [Dapagliflozin, (1S)-1,5-anhydro-1-C-{4-chloro-3-[(4-ethoxyphenyl)methyl]phenyl}-D-glucitol, reference compound] |  | 15.5 ± 5.7 pM |  |  |  |  |  | did not induce a significant change in body weight |  |  | decreased blood glucose increases during OGTT |
